Mdm2 MdmX PPI – human Mdm2/MdmX binding inhibition. O15151+Q00987. SaOS-2 split-luciferase Mdm2/MdmX complementation, luminescence. inhibition, % at 8 µM. actives 3% (n = 330,000). AID 485346;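 active means inhibition of at least 50% at 8 µM in the primary screen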
UBC13 polyUb – human UBC13 polyubiquitination inhibition | P61088 | UBC13 polyubiquitin chain formation, TR-FRET | inhibition, % at 20 µM | actives 0.47% (n = 330,000) | AID 485273; in the data active means inhibition above about 45%, passing the limit was not always enough
UPR CHOP act – activators of apoptotic arm of unfolded protein response (CHOP); CHO-CHOP luciferase reporter, UPR activation, luminescence; percent of tunicamycin response over DMSO baseline; activation, % at 10 µM; actives 0.34% (n = 330,000); AID 449763;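 active means at 10 µM dose, activation of 40% or more, normalized to positive control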;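 further: 100% = tunicamycin at 10 µg/mL and 0% = DMSO alone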
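Material: CHO-CHOP cells, stable luciferase reporter of PERK-eIF2a-CHOP signalling; quantity: 500 reporter cells seeded per well; buffer or medium: F12 medium containing 10% fetal bovine serum; compound: one dose, 10 µM in 0.5% DMSO; incubation: 6 h compound treatment, 37 °C; measured by: Steady-Glo luciferase luminescence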
XBP1 UPR activ – activators of adaptive arm of unfolded protein response (XBP1) | CHO-XBP1 luciferase reporter, IRE1-XBP1 UPR activation, luminescence; percent of tunicamycin response, DMSO as zero | activation, % at 20 µM | actives 0.33% (n = 330,000);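 active means versus positive control, 20 µM dose yields 30% or more activation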;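 further: 100% = tunicamycin at 10 µg/mL and 0% = DMSO only wells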
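incubation = overnight seeding at 37 °C, 6 h compound treatment at 37 °C | assay system = CHO-XBP1 cells stably carrying IRE1-XBP1-driven luciferase reporter | input = 1000 cells per well | detection = luciferase luminescence | dosing = single point, 20 µM final compound, 1% DMSO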
Apaf-1 inh – human Apaf-1 inhibition. actives 0.71% (n = 330,000). reconstituted apoptosome caspase-3 activity, DEVD-Rh110 fluorescence. inhibition, % at 20 µM; active means inhibition of at least 40% at 20 µM;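 further: plate controls were DMSO wells for no effect and DEVD-CHO caspase inhibitor wells for full effect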
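System – cell-free apoptosome with Apaf-1, procaspase-3 and caspase-9 · Buffer or medium – pH 7.5 Hepes buffer with CHAPS, BSA, DTT · Also added – cytochrome c with DEVD-Rh110 · Times – 30 min compound preincubation, 50 min activation, room temperature · Technique – Rh110 fluorescence intensity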
Mdm2 MdmX conf – confirmation of human Mdm2/MdmX interaction inhibitors; shares compounds with Mdm2 MdmX PPI; Mdm2-MdmX binding, luminescent assay; inhibition, % at 8 µM; actives 55% (n = 10,000); in the data active means inhibition above about 40%
FLuc counter – inhibits full-length luciferase, flagging false Mdm2/MdmX hits. shares compounds with Mdm2 MdmX PPI. SaOS-2 full-length luciferase counterscreen, luminescence. inhibition, % at 8 µM. actives 77% (n = 6,200). AID 504607;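 active means mean inhibition at 8 µM reaching about 37%, which flags the compound as non-specific, limit read from the data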;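 further: p53-null SaOS-2 cells with luciferase driven by a doxycycline-inducible promoter; compound on cells about two nights before reading with doxycycline added after day one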
Active calls of the source: *; . = no result given. Shown are actives, neighbours in structure and some others; about 4.1% of the full set was active somewhere.

SMILES | Mdm2 MdmX PPI | UBC13 polyUb | UPR CHOP act | XBP1 UPR activ | Apaf-1 inh | Mdm2 MdmX conf | FLuc counter
CCOc1cc(Cl)c(CNCCCN2CCOCC2)cc1OC | 4 | -5 | 1 | -2 | -1 | . | .
O=C1NCCc2c1[nH]c1ccc([N+](=O)[O-])cc21 | 48 | -6 | -1 | 3 | 10 | . | .
O=C(Cc1sc(-c2ccccc2Cl)nc1-c1ccccc1)Nc1ccc(F)cc1 | 64* | 5 | 2 | 10 | -3 | 24 | .
CCc1ccc(NC(=O)CSc2nc3ccccc3c(=O)n2CCCN2CCC(C)CC2)cc1 | 86* | 9 | 0 | 2 | 21 | 49* | 36*
COC(=O)C(CC(=O)c1ccc(Br)cc1)n1ccnc1 (stereo unspecified) | 99* | 9 | 3 | -1 | 1 | 15 | .
Cc1ccc(-c2nnc(N3CCN(c4ccccn4)CC3)c3ccccc23)cc1 | 57* | 4 | 3 | 0 | 24 | 54* | 48*
CC(=O)NC1=NN(C(C)=O)C(C)(c2ccco2)S1 (stereo unspecified) | 8 | 0 | -1 | 0 | 1 | . | .
O=C(NCc1ccccn1)c1cccc(NS(=O)(=O)c2cccc(F)c2)c1 | 1 | 10 | 2 | -1 | -43 | . | .
Cc1ccc(-n2nc3c(=O)n(CCCC(=O)NCC(C)c4ccccc4)nc(C)c3c2C)cc1 (stereo unspecified) | 38 | 4 | 0 | 4 | 19 | . | .
O=C(N/N=C/c1ccc2c(c1)OCO2)c1cc(-c2ccncc2)nc2ccccc12 | 51* | -5 | 1 | 10 | 6 | 44* | 59*
COc1ccc(C(=O)/C(=C\c2ccco2)N2C=CC=CC2=C(C#N)C#N)cc1 | 100* | -6 | -10 | -5 | 12 | 99* | 51*
CCN1C(=O)[C@H]2[C@@H](c3ccc(-c4ccc(F)cc4)c(OC)c3)N[C@@](Cc3ccccc3)(C(=O)OC)[C@H]2C1=O | 58* | -3 | 3 | -2 | 21 | 19 | .
Cc1ccc(/C=C/C(=O)Nc2ncc(C)s2)o1 | -72 | -13 | 7 | -1 | 2 | . | .
CCC(C)Nc1ccc(NC(C)CC)cc1 (stereo unspecified) | 97* | -11 | 5 | -7 | 43* | 68* | 18
CN(c1cccc(NC(=O)CN(c2ccc(C34CC5CC(CC(C5)C3)C4)cc2)S(C)(=O)=O)c1)S(C)(=O)=O | 76* | -7 | 32 | 5 | 8 | 54* | 78*
O=C(Nc1cccc(Cl)c1)Nc1ccc(Br)cc1F | 82* | 6 | 2 | 6 | 0 | 80* | 55*
N#C/C(=C\C=C\c1ccccc1[N+](=O)[O-])C(=O)NC1CCCCC1 | 99* | -7 | 7 | 3 | 2 | 61* | 54*
O=[N+]([O-])c1cccc(N/N=C/c2cc([N+](=O)[O-])ccc2O)c1 | -14 | -34 | 1 | 1 | 14 | . | .
COc1ccc(Br)cc1C(C[N+](=O)[O-])c1c(N)n(C)c(=O)n(C)c1=O (stereo unspecified) | 50* | 8 | 13 | 5 | -4 | 9 | .
C=CCOc1ccc(/C=C/C(=O)OCC(=O)NCc2ccco2)cc1 | 6 | -2 | 4 | 1 | -1 | . | .
Cc1ccc(-c2nc(C(Cl)Cl)c3ccccc3n2)cc1 | 96* | -6 | 28 | 5 | -14 | 49* | 15
C#CCOCCOCCOCCNc1nc(N2CCN(C(=O)C(Cc3cc4ccccc4[nH]3)n3cc(C(N)Cc4ccc(O)cc4)nn3)CC2)nc(N2CCN(C(=O)C(CCC(=O)O)n3cc(C(N)C(C)CC)nn3)CC2)n1 (stereo unspecified) | 1 | 10 | -1 | -2 | 11 | . | .
CC1CCc2c(sc3ncn(CC(=O)N=Nc4c(O)[nH]c5ccccc45)c(=O)c23)C1 (stereo unspecified) | 53* | -13 | 0 | 0 | -10 | -4 | .
O=C(O)c1sc2ncccc2c1OCc1ccccc1 | 18 | -8 | -5 | 1 | 4 | . | .
CCN(CC)c1nc(-c2ccc(C(=O)NN)cc2)nc(-c2ccc(C(=O)NN)cc2)n1 | 7 | 0 | 1 | -2 | 7 | . | .
SMILES | Mdm2 MdmX PPI | UBC13 polyUb | UPR CHOP act | XBP1 UPR activ | Apaf-1 inh | Mdm2 MdmX conf | FLuc counter
C=C(C)Cn1c(SCC(=O)N/N=C/c2c(O)ccc3ccccc23)nc2ccccc2c1=O | 83* | 1 | 3 | -2 | -5 | 56* | 31
COc1ccc(OC)c(S(=O)(=O)NC(N)=NCCc2ccccc2OC)c1 | -8 | -3 | -1 | -4 | -14 | . | .
COc1cccc(Nc2ncnc3nc[nH]c23)c1 | 13 | 5 | 0 | 4 | 14 | . | .
CC(=O)c1ccc(-c2ccc([C@H]3[C@@H]4C=CCC[C@@]4(C)C(=O)N3Cc3ccccc3)c(F)c2)cc1 | 54* | -7 | 1 | 2 | 25 | 16 | .
CCC(=O)Nc1cccc2cccnc12 | 13 | -8 | 2 | 5 | 5 | . | .
Cc1cc(C)cc(Nc2ncc3c(n2)CCCC3=O)c1 | -2 | 10 | -4 | -5 | -22 | . | .
O=C(CCS(=O)(=O)c1ccc(F)cc1)Nc1nc(-c2ccncc2)cs1 | 89* | -4 | -2 | -7 | 8 | 68* | 34
Cc1ccc(C(C(=O)NC(C)(C)C)N(CC2CCCO2)C(=O)c2csnn2)cc1 (stereo unspecified) | -8 | 3 | 1 | 2 | 5 | . | .
CCOC(=O)C1=C(N)n2c(s/c(=C/c3ccccc3)c2=O)=C(C(=O)OCC)C1c1ccccc1 (stereo unspecified) | 51* | 4 | 3 | -1 | -3 | -10 | .
CCOC(=O)c1c(C)oc2c(F)c(F)c(F)c(F)c2c1=O | 101* | 1 | 2 | -5 | -4 | 36 | .
CCn1c(SCc2ccccc2)nc2cc(S(N)(=O)=O)ccc21 | 7 | -3 | -1 | 0 | 11 | . | .
O=CN1CCN(C(=O)CC(c2ccccc2)c2cc(Br)ccc2O)CC1 (stereo unspecified) | 4 | 4 | 2 | -3 | -5 | . | .
COc1ccc(Nc2nc(-c3ccccc3O)nc3ccccc23)cc1 | 24 | 0 | -1 | 1 | 10 | . | .
CCc1cc(C)cc(OCCNC(=O)c2cncc(Br)c2)c1 | 59* | 9 | -1 | -3 | 4 | 29 | .
COc1ccc(S(=O)(=O)N2CCCC2)cc1NC(=O)c1ccccc1F | 8 | 21 | 3 | -2 | -3 | . | .

Compound activity deposited in PubChem BioAssay by Sanford-Burnham Center for Chemical Genomics.
